Results collected from several papers.
Lines come from different studies, so protocols differ.
Sample: plasma
Route: oral

SMILES	host	dose	bioavailability [%]
CN1Cc2c(N)cccc2C(=O)N1C1CCC(=O)NC1=O (stereo not shown)	male Sprague-Dawley rat	3 mg/kg	82.5
N#C[C@@]12C[C@@H]1[C@@H](n1cnc3c(N[C@@H](C4CCC4)C4CC4)nc(I)nc31)[C@H](O)[C@@H]2O	male Wistar rat	1 mg/kg	7.18
CC(=O)CC(=O)C1CC(C)C(=O)C1=O (stereo not shown)	male Sprague-Dawley rat	100 mg/kg	100
O=C(C=Cc1ccccc1)Nc1cc(-c2ccnc(N3CCC(O)CC3)c2)ccn1	female Sprague-Dawley rat	50 mg/kg	~38.5
Cc1c(C(=O)O)ccc2c3n(nc12)[C@@H]1[C@H](C3)N(CC2CC2)[C@@]2(C(=O)Nc3cc(Cl)ccc32)[C@H]1c1cccc(Cl)c1F	male rat	2 mg/kg	55
CC(=Nc1ccc(N=Cc2cnccn2)cc1)N(C)C	male Sprague-Dawley rat	200 mg/kg	12
CC(/C=C/C=C(\C)C(=O)O)=C\C=C\C=C(C)\C=C\C=C(/C)C(=O)O	female Wistar rat	20 mg/kg	55 to 66
CC1(CN)CCN(c2cnc3c(Sc4ccncc4Cl)n[nH]c3n2)CC1	male Sprague-Dawley rat	10 mg/kg	42.5
O=C1CC[C@H](N2Cc3cc(N4CCN(CC5CCN(c6ccc([C@@H]7c8ccc(O)cc8CC[C@@H]7c7ccccc7)cc6)CC5)CC4)ccc3C2=O)C(=O)N1	female Sprague-Dawley rat	20 mg/kg	24.2
Nc1ccc(/C=C/C(=O)NCc2cc3cc(-c4ccc(C(=O)N5CCC(F)(F)CC5)cc4)cc(-c4ccc(F)cc4)c3o2)cn1	rat	3 mg/kg	19.6
